{"source": "ChEMBL document CHEMBL3997791", "about": "“Nanomolar-Potency Aminophenyl-1,3,5-triazine Activators of the Cystic Fibrosis Transmembrane Conductance Regulator (CFTR) Chloride Channel for Prosecretory Therapy of Dry Eye Diseases” (J Med Chem, 2017)", "key": {"[1]": {"target": "T1, Anoctamin-1 (Homo sapiens) (UniProt Q5XXA6)", "T1 sequence (whole entry)": "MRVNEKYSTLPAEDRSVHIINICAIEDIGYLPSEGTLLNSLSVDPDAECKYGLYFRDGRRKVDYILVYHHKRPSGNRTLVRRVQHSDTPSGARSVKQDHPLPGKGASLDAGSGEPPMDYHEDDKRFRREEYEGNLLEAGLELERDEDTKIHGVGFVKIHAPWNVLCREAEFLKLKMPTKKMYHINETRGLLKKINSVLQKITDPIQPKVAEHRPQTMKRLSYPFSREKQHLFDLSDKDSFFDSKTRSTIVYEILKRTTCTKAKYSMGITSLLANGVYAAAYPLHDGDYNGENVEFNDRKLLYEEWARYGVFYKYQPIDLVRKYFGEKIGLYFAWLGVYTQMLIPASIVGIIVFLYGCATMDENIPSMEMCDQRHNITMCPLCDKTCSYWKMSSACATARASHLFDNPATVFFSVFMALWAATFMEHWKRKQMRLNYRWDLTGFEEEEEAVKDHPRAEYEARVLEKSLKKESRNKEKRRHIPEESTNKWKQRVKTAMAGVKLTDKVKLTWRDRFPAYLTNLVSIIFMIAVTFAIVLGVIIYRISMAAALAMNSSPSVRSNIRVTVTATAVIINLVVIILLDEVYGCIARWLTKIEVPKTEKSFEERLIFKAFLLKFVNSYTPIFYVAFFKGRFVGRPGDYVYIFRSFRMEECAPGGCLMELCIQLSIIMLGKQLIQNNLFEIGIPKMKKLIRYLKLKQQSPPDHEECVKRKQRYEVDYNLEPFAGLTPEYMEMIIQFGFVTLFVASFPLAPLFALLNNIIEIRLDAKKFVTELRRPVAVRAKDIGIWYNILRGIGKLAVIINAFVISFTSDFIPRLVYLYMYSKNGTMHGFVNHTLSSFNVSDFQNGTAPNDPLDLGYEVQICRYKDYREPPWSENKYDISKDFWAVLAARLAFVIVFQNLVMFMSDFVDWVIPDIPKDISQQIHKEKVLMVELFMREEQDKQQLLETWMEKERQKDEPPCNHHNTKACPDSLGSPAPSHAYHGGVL", "assay": "Activation of human TMEM16A expressed in FRT cells co-expressing YFP assessed as increase in iodide influx at 10 uM measured after 10 mins for 2 to 12 sec by fluorescence assay", "assay_type": "cell-based", "how_it_was_run": "(§1)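 FRT cells stably coexpressing TMEM16A and YFP-H148Q; compound at 10 μM. Fluorescence quenching read in plate reader after iodide addition (activation) or iodide plus ATP addition (inhibition); initial rate of iodide influx computed as linear measure of channel function. Representative of two to four experiment sets.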"}, "[2]": {"species": "Homo sapiens", "assay": "Inhibition of calcium-activated chloride channel in human primary bronchial epithelial cells assessed as inhibition of ATP-induced short-circuit current at 10 uM preincubated for 10 mins followed by ATP addition by voltage clamp method", "how_it_was_run": "(§2)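 Primary human bronchial epithelial cells grown at air-liquid interface, mounted in Ussing chambers in symmetrical HCO3−-buffered solutions (95% O2/5% CO2, 37 °C), with Ag/AgCl electrodes. After 10 min preincubation with 10 µM compound, sequential additions were 20 µM amiloride, 20 µM forskolin, 10 µM CFTRinh-172 and 100 µM ATP. Traces represent two to four experiment sets.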"}, "[3]": {"assay": "Elevation of cAMP level in Fischer rat thyroid cells co-expressing YFP and human CFTR at 10 uM incubated for 10 mins by immunoassay", "assay_type": "ADME, cell-based", "settings": "thyroid cell", "how_it_was_run": "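FRT cells expressing wild-type CFTR in 12-well plates, PBS-washed, incubated 10 min with 10 μM compound without or with 90 nM forskolin; references were forskolin alone (90 nM, 20 μM) and 20 μM forskolin + 100 μM IBMX. Lysates assayed for cAMP by immunoassay; mean ± SEM, n = 4.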"}, "[4]": {"test_system": "HT-29", "assay": "Inhibition of iodide influx in human HT-29 cells expressing YFP at 10 uM measured after 10 mins for 2 to 12 sec in presence of ATP by fluorescence assay", "assay_type": "functional, cell-based", "how_it_was_run": "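HT-29 cells expressing YFP halide sensor, 10 μM compound, for non-TMEM16A calcium-activated chloride channel. Plate reader fluorescence quenching after iodide addition (activation) or iodide plus ATP addition (inhibition); initial rate of iodide influx computed as linear measure of channel function. Representative of two to four experiment sets.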"}, "[5]": {"assay": "Suppression of ATP-stimulated elevation of cytoplasmic calcium level in Fischer rat thyroid cells co-expressing YFP and human CFTR at 10 uM incubated for 5 mins by fluo-4 dye based fluorescence assay", "assay_type": "ADME", "settings": "thyroid cell", "how_it_was_run": "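FRT cells in 96-well plates loaded with Fluo-4 NW, pretreated 5 min with 10 μM compound or control; 100 μM ATP added as calcium agonist. Fluorescence followed in plate reader with syringe pumps. Representative of two to four experiment sets.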"}, "[6]": {"species": "Homo sapiens", "assay": "Inhibition of potassium channel in human primary bronchial epithelial cells assessed as effect on short-circuit current at 10 uM after 10 mins by voltage clamp method", "how_it_was_run": "as §2"}, "[7]": {"target": "Cystic fibrosis transmembrane conductance regulator (Homo sapiens, UniProt P13569)", "sequence (P13569 whole entry, looked up)": "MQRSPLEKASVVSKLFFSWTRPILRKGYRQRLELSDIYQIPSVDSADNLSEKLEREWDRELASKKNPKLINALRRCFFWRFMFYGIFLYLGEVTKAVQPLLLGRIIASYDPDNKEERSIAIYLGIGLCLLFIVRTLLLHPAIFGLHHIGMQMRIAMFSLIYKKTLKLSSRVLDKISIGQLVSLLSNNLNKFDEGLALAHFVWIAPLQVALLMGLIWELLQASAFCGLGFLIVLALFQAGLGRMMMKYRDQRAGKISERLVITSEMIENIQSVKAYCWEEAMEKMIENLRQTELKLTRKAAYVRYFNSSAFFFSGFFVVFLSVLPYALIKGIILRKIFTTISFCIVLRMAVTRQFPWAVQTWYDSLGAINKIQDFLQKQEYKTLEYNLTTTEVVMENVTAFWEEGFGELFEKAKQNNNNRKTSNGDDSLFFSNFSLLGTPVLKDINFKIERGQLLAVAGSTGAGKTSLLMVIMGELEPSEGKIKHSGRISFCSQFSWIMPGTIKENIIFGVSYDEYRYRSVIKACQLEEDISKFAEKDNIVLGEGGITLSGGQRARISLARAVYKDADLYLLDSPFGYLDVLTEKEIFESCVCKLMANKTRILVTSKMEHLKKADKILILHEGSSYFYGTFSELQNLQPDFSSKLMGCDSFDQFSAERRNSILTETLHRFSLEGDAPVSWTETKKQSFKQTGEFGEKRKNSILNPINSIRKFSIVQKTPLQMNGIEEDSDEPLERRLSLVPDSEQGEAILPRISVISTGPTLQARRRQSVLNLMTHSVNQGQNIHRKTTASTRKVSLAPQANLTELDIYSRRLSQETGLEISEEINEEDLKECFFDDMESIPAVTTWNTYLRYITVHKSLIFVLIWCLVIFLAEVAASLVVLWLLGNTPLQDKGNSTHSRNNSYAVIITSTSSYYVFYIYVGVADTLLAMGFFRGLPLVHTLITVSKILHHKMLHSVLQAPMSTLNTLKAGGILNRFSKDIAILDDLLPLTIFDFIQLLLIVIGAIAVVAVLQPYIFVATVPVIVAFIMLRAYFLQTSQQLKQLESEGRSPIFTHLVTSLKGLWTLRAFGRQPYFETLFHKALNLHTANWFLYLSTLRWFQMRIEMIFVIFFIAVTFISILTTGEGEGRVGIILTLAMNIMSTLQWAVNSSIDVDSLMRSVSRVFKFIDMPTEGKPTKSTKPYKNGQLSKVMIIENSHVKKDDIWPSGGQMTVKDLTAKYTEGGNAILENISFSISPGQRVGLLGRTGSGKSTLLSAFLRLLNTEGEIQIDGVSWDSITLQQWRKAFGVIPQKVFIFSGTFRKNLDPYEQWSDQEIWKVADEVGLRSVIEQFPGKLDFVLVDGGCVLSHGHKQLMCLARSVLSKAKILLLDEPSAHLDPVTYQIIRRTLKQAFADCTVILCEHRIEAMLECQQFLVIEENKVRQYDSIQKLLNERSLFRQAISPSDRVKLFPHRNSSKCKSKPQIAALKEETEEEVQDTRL", "assay": "Activation of human CFTR expressed in forskolin-stimulated basolateral membrane permeabilized FRT cells co-expressing YFP assessed as increase in short-circuit current by voltage clamp method", "assay_type": "cell-based", "how_it_was_run": "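Ussing chamber with FRT cells co-expressing human wild-type CFTR and YFP. Basolateral side had HCO3−-buffered solution and the apical side half-Cl− solution. The basolateral membrane was permeabilized with 250 µg/mL amphotericin B. Solutions were gassed with 95% O2/5% CO2 at 37 °C. A low forskolin concentration was added first, then cumulative compound additions, then maximal forskolin and 10 µM CFTRinh-172; n = 3.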"}, "[8]": {"target": "T1, Anoctamin-1 (Homo sapiens)", "assay": "Inhibition of human TMEM16A expressed in FRT cells co-expressing YFP assessed as decrease in iodide influx at 10 uM measured after 10 mins for 2 to 12 sec in presence of ATP by fluorescence assay", "assay_type": "cell-based", "how_it_was_run": "as §1"}, "[9]": {"test_system": "Mus musculus", "assay": "Induction of tear secretion in mouse at 250 pmol administered as single topical dose after 12 to 24 hrs by phenol red thread test", "assay_type": "functional", "how_it_was_run": "(§3)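 Mice 8–12 weeks (25–35 g); single ocular dose of 250 pmol (100 μM) in 2.5 μL vehicle (0.3% CMC in Ringer's), both eyes treated identically, vehicle control. Tear volume by phenol red thread, 10 s in lateral canthus under isoflurane, before and at set times after dosing. 5 mice, 10 eyes per condition; two-way ANOVA with Dunnett test.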"}, "[10]": {"test_system": "Mus musculus", "assay": "Induction of tear secretion in mouse at 250 pmol administered as single topical dose up to 8 hrs by phenol red thread test", "assay_type": "functional", "how_it_was_run": "as §3"}, "[11]": {"assay": "Chemical stability in opthalmic vehicle containing 0.3% CMC in Ringer's solution at 100 uM up to 24 hrs at 40 degC by LC-MS analysis", "assay_type": "physicochemical", "how_it_was_run": "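Compound dissolved at 100 μM in ophthalmic vehicle (0.3% CMC in Ringer's solution), held 24 h at 40 °C; chemical integrity checked by LC/MS.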"}, "[12]": {"test_system": "Mus musculus", "assay": "Induction of tear secretion in mouse lacking functional CFTR up to 250 pmol administered as single topical dose up to 6 hrs by phenol red thread test", "settings": "in vivo, topical_or_ocular", "how_it_was_run": "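CF mice lacking functional CFTR; single ocular dose of 250 pmol in 2.5 μL ophthalmic vehicle, both eyes, vehicle control. Tear volume by phenol red thread 10 s in lateral canthus under isoflurane, measured before and at timed points after dosing. 5 mice, 10 eyes per condition.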"}}, "note": "The source made the active and inactive calls. The calls are words filed in the database; no cut-off is given here."}
{"compound": "CCN(CC)c1nc(Nc2ccc3ncsc3c2)nc(OC(C(F)(F)F)C(F)(F)F)n1", "values": [{"measurement": "Activity", "setting": "[1]", "result": "inactive"}, {"measurement": "inhibition", "setting": "[2]", "result": "inactive"}, {"measurement": "Activity", "setting": "[3]", "result": "Non-Toxic"}, {"measurement": "inhibition", "setting": "[4]", "result": "inactive"}, {"measurement": "Activity", "setting": "[5]", "result": "Non-Toxic"}, {"measurement": "inhibition", "setting": "[6]", "result": "inactive"}, {"measurement": "Activity", "setting": "[7]", "result": "Dose-dependent effect"}, {"measurement": "inhibition", "setting": "[8]", "result": "inactive"}]}
{"compound": "CNc1nc(Nc2ccccc2)nc(OCC(F)(F)C(F)F)n1", "values": [{"measurement": "Activity", "setting": "[9]", "result": "inactive"}, {"measurement": "Activity", "setting": "[1]", "result": "inactive"}, {"measurement": "Activity", "setting": "[10]", "result": "Active"}, {"measurement": "inhibition", "setting": "[2]", "result": "inactive"}, {"measurement": "Activity", "setting": "[3]", "result": "Non-Toxic"}, {"measurement": "inhibition", "setting": "[4]", "result": "inactive"}, {"measurement": "Activity", "setting": "[5]", "result": "Non-Toxic"}, {"measurement": "inhibition", "setting": "[6]", "result": "inactive"}, {"measurement": "Activity", "setting": "[7]", "result": "Dose-dependent effect"}, {"measurement": "Stability", "setting": "[11]", "result": "Stable"}, {"measurement": "inhibition", "setting": "[8]", "result": "inactive"}, {"measurement": "Activity", "setting": "[12]", "result": "Non-Toxic"}]}
